Results as given in ChEMBL document CHEMBL4354811, “Discovery of Novel Aryl Carboxamide Derivatives as Hypoxia-Inducible Factor 1α Signaling Inhibitors with Potent Activities of Anticancer Metastasis” (J Med Chem, 2019).
Active and inactive are the calls of the source. The rule behind the calls is not given here.

What was measured:
[1] = tested on: HUVEC; experiment: Antiangiogenic activity in HUVEC assessed as suppression of capillary-like tubule formation at 2 to 5 uM incubated under hypoxia for 12 hrs by inverted microscopic method; format: functional, cell-based; settings: Homo sapiens
Procedure, shortened: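 HUVECs seeded on matrigel-precoated wells under hypoxia, treated at 2 or 5 μM; capillary-like tubule branches photographed; representative of three independent experiments.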

[2] = tested on: HeLa; experiment: Inhibition of HIF1alpha accumulation in hypoxia-induced human HeLa cells incubated with compound under normoxia for 1 hr followed by hypoxia induction and measured after 24 hrs by Western blot analysis; format: functional, cell-based
Procedure, shortened: (§1)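 MDA-MB-231, SKOV3 and HeLa cells exposed to hypoxia with compound at a range of concentrations; HIF-1α accumulation assessed by western blot.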

[3] = tested on: SK-OV-3; experiment: Inhibition of HIF1alpha accumulation in hypoxia-induced human SKOV3 cells incubated with compound under normoxia for 1 hr followed by hypoxia induction and measured after 24 hrs by Western blot analysis; format: functional, cell-based; procedure, shortened: as §1
[4] = tested on: MDA-MB-231; experiment: Inhibition of cell migration in human MDA-MB-231 cells incubated with compound under normoxia for 1 hr followed by hypoxia induction and measured after 24 hrs by wound healing assay based inverted microscopic method; format: functional
Procedure, shortened: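 Wound-healing: monolayer of MDA-MB-231 scratched, treated 2, 5, 10 μM or DMSO under normoxia 1 h then hypoxia 24 h; wound closure imaged; three independent experiments.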

[5] = tested on: HUVEC; experiment: Antiangiogenic activity in HUVEC assessed as disruption in capillary-like tubule formation at 5 uM incubated under hypoxia for 12 hrs by inverted microscopic method; format: functional, Homo sapiens
Procedure, shortened: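 HUVECs on matrigel-precoated wells, incubated under hypoxia with 5 μM compound; tubule branches photographed; three independent experiments.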

[6] = tested on: MDA-MB-231; experiment: Downregulation of MMP9 protein expression in human MDA-MB-231 cells incubated with compound under normoxia for 1 hr followed by hypoxia induction and measured after 24 hrs by Western blot analysis; format: functional, cell-based
Procedure, shortened: (§2)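 MDA-MB-231 cells given 2, 5 or 10 μM under normoxia 1 h, then hypoxia 24 h; E-cadherin, vimentin, MMP-2, MMP-9 by western blot, GAPDH loading control; three independent experiments.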

[7] = tested on: MDA-MB-231; experiment: Inhibition of cell invasion in human MDA-MB-231 cells incubated with compound under normoxia for 1 hr followed by hypoxia induction and measured after 24 hrs by transwell assay/crystal violet staining based inverted microscopic method; format: functional
Procedure, shortened: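 Transwell with MDA-MB-231 cells in upper chamber on matrigel-precoated inserts; 2, 5, 10 μM under normoxia 1 h then hypoxia 24 h; invaded cells stained with crystal violet and counted; three experiments, means ± SD.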

[8] = tested on: MDA-MB-231; experiment: (§3) Antimetastatic activity against human MDA-MB-231 cells stable expressing luciferase xenografted in ip dosed BALB/c nude mouse assessed as reduction in lung colonization of tumor cells administered every 2 days for 3 weeks starting at 24 hrs post-trensfection and measured at 24 hrs after final dose by bioluminescent imaging assay; format: functional, organism-based
Procedure, shortened: (§4)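 Luciferase-expressing MDA-MB-231 cells injected into tail vein of BALB/c nude mice; i.p. vehicle or 15 and 30 mg/kg starting 24 h later, every 2 days for 20 days; bioluminescence imaged 24 h after last dose; lungs examined by H&E histology; n = 4 per group, mean ± SD.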

[9] = Toxicity in BALB/c nude mouse xenografted with human MDA-MB-231 cells stable expressing luciferase assessed as change in body weight at 15 to 30 mg/kg, ip administered every 2 days for 3 weeks starting at 24 hrs post-trensfection; format: organism-based; settings: in vivo
Procedure, shortened: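 Tail-vein luciferase MDA-MB-231 lung-metastasis model in BALB/c nude mice; 15 or 30 mg/kg i.p. every 2 days for 20 days from 24 h post-injection; body weight recorded at study end.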

[10] = target: Hypoxia-inducible factor 1-alpha (Homo sapiens) (UniProt Q16665); experiment: Induction of HIF1alpha (unknown origin) degradation
Hypoxia-inducible factor 1-alpha (Homo sapiens), sequence (Q16665 whole entry, looked up): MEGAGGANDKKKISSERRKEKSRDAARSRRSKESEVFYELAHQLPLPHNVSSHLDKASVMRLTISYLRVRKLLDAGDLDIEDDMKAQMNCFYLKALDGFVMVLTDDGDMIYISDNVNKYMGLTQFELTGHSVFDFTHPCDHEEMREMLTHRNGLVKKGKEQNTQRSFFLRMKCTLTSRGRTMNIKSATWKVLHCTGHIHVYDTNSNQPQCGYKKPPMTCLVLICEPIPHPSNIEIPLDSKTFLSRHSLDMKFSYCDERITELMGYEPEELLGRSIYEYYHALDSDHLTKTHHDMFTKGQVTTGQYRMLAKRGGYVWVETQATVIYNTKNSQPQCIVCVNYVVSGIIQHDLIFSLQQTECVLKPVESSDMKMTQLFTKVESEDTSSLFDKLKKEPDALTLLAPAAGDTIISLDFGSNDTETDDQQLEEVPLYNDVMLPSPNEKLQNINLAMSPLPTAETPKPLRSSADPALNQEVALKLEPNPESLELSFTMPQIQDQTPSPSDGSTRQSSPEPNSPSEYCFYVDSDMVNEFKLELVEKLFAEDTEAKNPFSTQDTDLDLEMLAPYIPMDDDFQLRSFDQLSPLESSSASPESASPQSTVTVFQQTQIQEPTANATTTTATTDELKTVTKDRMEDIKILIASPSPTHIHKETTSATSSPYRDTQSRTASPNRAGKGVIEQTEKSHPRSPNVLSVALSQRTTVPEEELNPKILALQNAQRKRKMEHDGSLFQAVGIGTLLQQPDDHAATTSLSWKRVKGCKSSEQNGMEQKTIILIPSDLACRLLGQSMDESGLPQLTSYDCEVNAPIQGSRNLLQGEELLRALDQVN

[11] = tested on: MDA-MB-231; experiment: as §3, with “final doses” for “final dose”, “by H and E staining method” for “by bioluminescent imaging assay”; format: functional, organism-based; procedure, shortened: as §4
[12] = tested on: HCCLM3; experiment: Inhibition of HIF1alpha accumulation in hypoxia-induced human HCCLM3 cells at 10 uM incubated with compound under normoxia for 1 hr followed by hypoxia induction and measured after 24 hrs by Western blot analysis; format: functional, cell-based
Procedure, shortened: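 LM3 cells treated at 10 μM under hypoxia; HIF-1α protein by western blot, LW6 as reference.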

[13] = target: Hypoxia-inducible factor 1-alpha (Homo sapiens) (UniProt Q16665); experiment: (§5) Potency index, ratio of IC50 for LW6 to IC50 for test compound for inhibition of HIF1alpha transcriptional activity in hypoxia-induced human HCCLM3 cells incubated with compound under normoxia for 1 hr followed by hypoxia induction and measured after 24 hrs by HRE-dependent dual luciferase reporter gene assay
[14] = tested on: MDA-MB-231; experiment: Inhibition of HIF1alpha accumulation in hypoxia-induced human MDA-MB-231 cells incubated with compound under normoxia for 1 hr followed by hypoxia induction and measured after 24 hrs by Western blot analysis; format: functional, cell-based; procedure, shortened: as §1
[15] = species: Danio rerio; experiment: Antiangiogenic activity in […]/EGFP transgenic zebrafish embryo assessed as destruction of subintestinal vessel at 0.5 to 1 uM incubated for 24 hrs by confocal microscopic method; format: functional, organism-based
Procedure, shortened: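 Transgenic zebrafish with GFP-labeled vascular endothelium; embryos selected, […], exposed 24 h to 0.5 or 1 μM (DMSO vehicle, n = 10; apatinib 0.5 μM reference); SIVs imaged by confocal microscopy and counted per field; means ± SD, three independent experiments.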

[16] = tested on: HUVEC; experiment: Antiproliferative activity against HUVEC at 2 to 5 uM; format: cell-based; settings: human
[17] = tested on: MDA-MB-231; experiment: Inhibition of cell growth in human MDA-MB-231 cells at 2 to 10 uM incubated for 24 hrs; format: cell-based; settings: mda-mb-231, 24 h
[18] = Cytotoxicity against human HCCLM3 cells assessed as reduction in cell viability incubated for 48 hrs by MTT assay; format: cell-based
[19] = tested on: MDA-MB-231; experiment: Induction of apoptosis in human MDA-MB-231 cells at 2 to 10 uM incubated for 24 hrs; format: cell-based; settings: mda-mb-231, 24 h
[20] = target: Hypoxia-inducible factor 1-alpha (Homo sapiens) (UniProt Q16665); experiment: as §5, with “2-Methyl-N-phenethylthiazole-4-carboxamide” for “LW6”
[21] = target: Hypoxia-inducible factor 1-alpha (Homo sapiens) (UniProt Q16665); experiment: Inhibition of HIF1alpha transcriptional activity in hypoxia-induced human HCCLM3 cells co-transfected with luciferase reporter plasmid containing five copies of HREs and pRL-SV40 plasmid encoding Renilla luciferase at 10 uM incubated with compound under normoxia for 1 hr followed by hypoxia induction and measured after 24 hrs by HRE-dependent dual luciferase reporter gene assay relative to control
Procedure, shortened: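 LM3 cells co-transfected with firefly luciferase reporter carrying five HRE copies plus pRL-SV40 Renilla plasmid; after transfection treated and kept under hypoxia; firefly luminescence normalized to Renilla. Single-point inhibition rate at 10 μM; IC50 for selected compounds.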

[22] = tested on: MDA-MB-231; experiment: Downregulation of MMP2 protein expression in human MDA-MB-231 cells incubated with compound under normoxia for 1 hr followed by hypoxia induction and measured after 24 hrs by Western blot analysis; format: functional, cell-based; procedure, shortened: as §2
[23] = tested on: MDA-MB-231; experiment: Inhibition of vimentin protein expression in human MDA-MB-231 cells incubated with compound under normoxia for 1 hr followed by hypoxia induction and measured after 24 hrs by Western blot analysis; format: functional, cell-based; procedure, shortened: as §2
[24] = tested on: HUVEC; experiment: Antiangiogenic activity in HUVEC assessed as reduction in VEGF mRNA expression incubated with compound under normoxia for 1 hr followed by hypoxia induction and measured after 24 hrs by real time-PCR analysis; format: functional, cell-based; settings: Homo sapiens
Procedure, shortened: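 HUVECs treated with 0.5 or 1 μM; VEGF mRNA by real-time PCR, normalized to GAPDH, compared with normoxia and untreated hypoxic controls; means ± SD of three independent experiments.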

[25] = tested on: MDA-MB-231; experiment: Induction of E-cadherin protein expression in human MDA-MB-231 cells incubated with compound under normoxia for 1 hr followed by hypoxia induction and measured after 24 hrs by Western blot analysis; format: functional, cell-based; procedure, shortened: as §2

For `COc1ccccc1-c1ccc(C(=O)NCCc2ccccc2F)nc1`, the Activity [1] was “Active”, the inhibition [2] was “Dose-dependent effect” and the inhibition [3] was “Dose-dependent effect”. The inhibition [4] was “Dose-dependent effect”, the Activity [5] was 100% and the inhibition [6] was “Dose-dependent effect”. For the same compound, the inhibition [7] was “Dose-dependent effect”, the Activity [8] was “Dose-dependent effect” and the Activity [9] was “Non-Toxic”. For the same compound, the Activity [10] was “Active”, the Activity [11] was “Dose-dependent effect” and the “HIF-1α accumulation inhibition (qualitative)” value [12] was “Active”. The Ratio IC50 [13] was 10, the inhibition [14] was “Dose-dependent effect” and the Activity [15] was “Active”. For the same compound, the Activity [16] was “Non-Toxic”, the “growth inhibition (GI)” value [17] was “Non-Toxic” and the CC50 at 48 h [18] was > 50 µM. The Activity [19] was “Non-Toxic”, the Ratio IC50 [20] was 170 and the inhibition [21] was 91.4 to 97.7%. For the same compound, the inhibition [22] was “Dose-dependent effect”, the inhibition [23] was “Dose-dependent effect” and the Activity [24] was “Dose-dependent effect”. For the same compound, the Activity [25] was “Dose-dependent effect”.
